Experimental data as given in PubChem BioAssay.
Active and inactive are the calls of the source. Unless noted, no stated cut-off is given here; in the data, active means inhibition above about 31%; inactive means the rest.

Columns and labels:
[1] = HUVEC growth inhibition – cell-based, human, primary screen (AID 575;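 active means viability at or below 30% in both replicate assays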;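 further: 100% = median of untreated cell wells with 0.1% DMSO on each plate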); conditions: HUVEC proliferation, CellTiter-Glo luminescence, 72 h; at 10 µM; stronger effect = lower value
In short: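 system = HUVEC primary cells | amount = 1250 cells/well | buffer or medium = supplemented EBM, 2% fetal bovine serum | dosing = single-point 10 µM, DMSO 0.1% final | times = 72 h compound incubation | detection = CTG luminescence | read-out = % viability relative to median vehicle-well signal on each plate | control set = vehicle and MePR control wells | format = collagen-coated 384-well format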

[2] = growth inhibitors of H69AR lung tumor, primary screen, human, duplicate replicates (AID 580;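 active means viability at or under a set limit in both replicates, limit being median viability minus 3 SD, cut at about 48% in these data, passing the limit was not always enough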;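 further: 100% = mean luminescence of untreated wells and 0% = no signal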); conditions: H69AR lung tumor cells viability, ATP luminescence, 72 h; at 10 µM; stronger effect = lower value
[3] = reversal of MRP1-mediated doxorubicin resistance, pilot screen, H69AR cells, doxorubicin co-treatment (AID 601;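 active means viability loss from added drug above about 55%, and viability with drug at most 40%, in both replicates, limit read from the data, passing the limit was not always enough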); conditions: CellTiter-Glo, 72 h, at 10 µM; for differential viability (reversal): stronger effect = higher value
[4] = 384-well plate pilot, post-Golgi transport modulator project, inhibition of yeast transport mutant growth (AID 636); conditions: absorbance 615 nm, about 18 h, stronger effect = higher value
[5] = growth suppression of yeast trafficking mutant, preliminary HTS, modulators of trafficking downstream of Golgi apparatus project, 1536-format plate, OD 615 nm (AID 637; in the data active means inhibition above about 30%); conditions: yeast transport mutant growth, absorbance 615 nm, 18 h; stronger effect = higher value
[6] = H69AR cells + 2 uM doxorubicin, measured here: viability with 2 uM doxorubicin, stronger effect = lower value
[7] = H69AR cells, compound alone cytotoxicity

| Compound | viability [1] | viability [2] | differential viability (reversal) ([3]; H69AR cells + 2 uM doxorubicin) | viability [3, 6] [%] | viability [3, 7] [%] | inhibition [4] | inhibition [5] |
| --- | --- | --- | --- | --- | --- | --- | --- |
| CC(=O)CC(=O)Nc1ccccc1NC(C)=O | 105% (inactive) | 101% (inactive) | 8.12% (inactive) | 93.2 | 101 | -2.86% (inactive) | 1.43% (inactive) |
| Cc1cccc(NC(=O)CCn2ccnc2C)c1 | 98.8% (inactive) | 92.3% (inactive) | 3.98% (inactive) | 88.4 | 92.3 | -1.95% (inactive) | 0.79% (inactive) |
| O=C(NC1CCCCC1)C1CCCN1C(=O)NCc1ccccc1 (configuration not stated) | 101% (inactive) | 102% (inactive) | -1.87% (inactive) | 104 | 102 | -4.93% (inactive) | -3.17% (inactive) |
| Nn1cnnc1SCC(=O)Nc1ccc2c(c1)OCCO2 | 97.5% (inactive) | 97.1% (inactive) | -1.08% (inactive) | 98.2 | 97.1 | -4.4% (inactive) | 8.41% (inactive) |
| COc1cc(S(=O)(=O)N(C)C)ccc1F | 95.4% (inactive) | 91.7% (inactive) | 9.55% (inactive) | 82.1 | 91.7 | -6.67% (inactive) | 3.65% (inactive) |
| CCn1c(C)nc2cc(C(=O)OC(C(F)(F)C(F)F)C(F)(F)C(F)F)ccc21 | 58.4% (inactive) | 79.2% (inactive) | 0.115% (inactive) | 79.1 | 79.2 | -2.47% (inactive) | 3.97% (inactive) |
| CCc1ccc(NC(=O)CS(=O)CC(=O)NCC2OCCc3ccccc32)cc1 (configuration not stated) | 101% (inactive) | 99.1% (inactive) | 4.08% (inactive) | 95 | 99.1 | -0.93% (inactive) | 1.75% (inactive) |
| Cc1nc(C)c(C(=O)C2=C(O)C(=O)N(CCCn3ccnc3)C2c2ccccc2)s1 (configuration not stated) | 94.5% (inactive) | 95% (inactive) | 0.995% (inactive) | 94.1 | 95 | -0.13% (inactive) | -2.54% (inactive) |
| O=C(c1noc2c1CCc1ccccc1-2)N1CCOCC1 | 95.6% (inactive) | 96.4% (inactive) | 6.12% (inactive) | 90.3 | 96.4 | -0.13% (inactive) | -2.86% (inactive) |
| Oc1cccc2ccc(Nc3ccccn3)nc12 | 2.4% (active) | 1.99% (active) | 0.495% (inactive) | 1.5 | 1.99 | -4.16% (inactive) | 2.22% (inactive) |
| COc1ccccc1N1CCN(C(=O)C2CC=CCC2C(=O)O)CC1 (configuration not stated) | 97.3% (inactive) | 93.1% (inactive) | 6.56% (inactive) | 86.5 | 93.1 | -4.61% (inactive) | 2.54% (inactive) |
| O=C1C2ON(c3ccccc3)C(c3cccnc3)C2C(=O)N1c1ccccc1 (configuration not stated) | 104% (inactive) | 89.8% (inactive) | 2.77% (inactive) | 87.1 | 89.8 | -1.45% (inactive) | -10.3% (inactive) |
| CCOC(=O)c1cccc(NC(=O)CCn2nnc3ccccc32)c1 | 89.9% (inactive) | 98.6% (inactive) | 9.72% (inactive) | 88.9 | 98.6 | -2.5% (inactive) | 0.48% (inactive) |
| C=CCn1c(Br)nc2c1c(=O)[nH]c(=O)n2C | 97.7% (inactive) | 85.1% (inactive) | 6.37% (inactive) | 78.7 | 85.1 | -6.93% (inactive) | 3.33% (inactive) |
| c1ccc(OCc2nc3ccccc3[nH]2)cc1 | 85.4% (inactive) | 92.2% (inactive) | 1.59% (inactive) | 90.6 | 92.2 | -3.6% (inactive) | -4.13% (inactive) |
| O=C(Nc1ccc(Cl)cc1)N1CCSCC1 | 97.6% (inactive) | 107% (inactive) | 17% (inactive) | 89.6 | 107 | -1.45% (inactive) | -0.16% (inactive) |
| CCOc1cc(C)c(C(C)C)cc1S(=O)(=O)N1CCN(C)CC1 | 96.1% (inactive) | 96.2% (inactive) | 2.99% (inactive) | 93.2 | 96.2 | 1.84% (inactive) | -5.71% (inactive) |
| N#Cc1nc(COc2ccccc2)oc1NCCN1CCOCC1 | 108% (inactive) | 107% (inactive) | 11.7% (inactive) | 95 | 107 | -4.68% (inactive) | 10.5% (inactive) |
| COc1ccccc1-c1nc(C(F)(F)F)c(OC)o1 | 104% (inactive) | 91.9% (inactive) | 10.3% (inactive) | 81.6 | 91.9 | -1.97% (inactive) | 17.9% (inactive) |
| CCOC(=O)CCC(=O)c1c(C)oc2ccc(OC)cc12 | 81.8% (inactive) | 88.4% (inactive) | -5% (inactive) | 93.4 | 88.4 | 1.04% (inactive) | 13.3% (inactive) |
| CC(=O)c1c(C)[nH]c(C(=O)NC2=NCCS2)c1C | 80.9% (inactive) | 99.8% (inactive) | 23.3% (inactive) | 76.5 | 99.8 | -3.51% (inactive) | -5.4% (inactive) |

| Compound | viability [1] | viability [2] | differential viability (reversal) ([3]; H69AR cells + 2 uM doxorubicin) | viability [3, 6] [%] | viability [3, 7] [%] | inhibition [4] | inhibition [5] |
| --- | --- | --- | --- | --- | --- | --- | --- |
| CCCCCC1NC(=O)NC1CCCCCC(=O)O (configuration not stated) | 98.5% (inactive) | 104% (inactive) | 14.3% (inactive) | 89.2 | 104 | -0.91% (inactive) | -2.22% (inactive) |
| CC1CCN(C(=O)c2ccc(C(=O)N3CCC(C)CC3)cc2)CC1 | 87.3% (inactive) | 101% (inactive) | 5.22% (inactive) | 95.4 | 101 | -0.66% (inactive) | 0.48% (inactive) |
| CCOC(=O)CSC1=Nc2ccccc2C2=NC(CC(=O)NCc3cccs3)C(=O)N12 (configuration not stated) | 81.9% (inactive) | 91.7% (inactive) | 5.7% (inactive) | 86 | 91.7 | -6.75% (inactive) | -5.56% (inactive) |
| COc1ccc(Cn2nnnc2C(c2ccncc2)N2CCOCC2)cc1 (configuration not stated) | 90.4% (inactive) | 94.7% (inactive) | 3.26% (inactive) | 91.4 | 94.7 | 0.78% (inactive) | 0.95% (inactive) |
| COC(=O)c1cccc(NC(=O)CSc2nnc(COc3ccccc3)n2C)c1 | 102% (inactive) | 101% (inactive) | 13.7% (inactive) | 87 | 101 | -4.27% (inactive) | 2.22% (inactive) |
| COc1ccccc1NC(=O)N1c2ccc(F)cc2CCC1C (configuration not stated) | 83.3% (inactive) | 99% (inactive) | 15% (inactive) | 84 | 99 | -2.47% (inactive) | 3.02% (inactive) |
| CCCC(=O)Nc1ccccc1NC(=O)CCC | 108% (inactive) | 96% (inactive) | 7.25% (inactive) | 88.8 | 96 | -2.24% (inactive) | -2.38% (inactive) |
| Nc1nc(SCCOc2ccccc2)n[nH]1 | 94.1% (inactive) | 97% (inactive) | 6.12% (inactive) | 90.8 | 97 | -5.19% (inactive) | -5.24% (inactive) |
| COc1ccc(C(=O)CSc2nnc(CNc3ccc(C)cc3C)o2)cc1 | 86.8% (inactive) | 82.2% (inactive) | 0.595% (inactive) | 81.6 | 82.2 | -2.76% (inactive) | 1.9% (inactive) |
| CCOc1ccccc1N1CCN(S(=O)(=O)c2cccc3nsnc23)CC1 | 84.1% (inactive) | 86.1% (inactive) | 4.72% (inactive) | 81.4 | 86.1 | 0.26% (inactive) | 10.9% (inactive) |
| CCOC(=O)CS(=O)(=O)c1nc(-c2ccccc2)cc(C(F)(F)F)n1 | 5.62% (active) | 1.61% (active) | 0.47% (inactive) | 1.14 | 1.61 | 0.39% (inactive) | -0.63% (inactive) |
| CCn1c(SCc2cccc(C(F)(F)F)c2)nnc1-c1ccco1 | 93.9% (inactive) | 90.1% (inactive) | 9% (inactive) | 81.1 | 90.1 | -5.2% (inactive) | -0.16% (inactive) |
| CCOC(=O)c1c(C)oc2ccc(O)c(CN(C)C)c12 | 77.4% (inactive) | 87.3% (inactive) | 3.6% (inactive) | 83.7 | 87.3 | -6.1% (inactive) | 2.22% (inactive) |
| O=C(Nc1ccc2c(c1)OCO2)OCc1ccccc1 | 78.9% (inactive) | 106% (inactive) | 11.4% (inactive) | 94.5 | 106 | -4.4% (inactive) | 2.22% (inactive) |
| C=CCn1c(SCc2cc(=O)n3ccsc3n2)nnc1C1CCCCC1 | 93.1% (inactive) | 96.7% (inactive) | 17.5% (inactive) | 79.1 | 96.7 | -5.19% (inactive) | -0.16% (inactive) |
| O=C(Cc1c[nH]c2ccccc12)N1CCc2ccccc21 | 88.9% (inactive) | 80.7% (inactive) | 13.1% (inactive) | 67.5 | 80.7 | -2.99% (inactive) | -2.86% (inactive) |
| CCCn1c(=N)n(CCOc2ccc(OC)cc2)c2ccccc21 | 91.4% (inactive) | 69.8% (inactive) | 1.35% (inactive) | 68.5 | 69.8 | -6.05% (inactive) | 3.49% (inactive) |
| CCOc1ccc(OCc2cccc(C(=O)N3CCOCC3)c2)cc1 | 83.9% (inactive) | 94.5% (inactive) | 0.305% (inactive) | 94.2 | 94.5 | -5.87% (inactive) | 2.7% (inactive) |
| N=c1sc2ccccc2n1-c1ccccc1 | 102% (inactive) | 89% (inactive) | 6.59% (inactive) | 82.4 | 89 | -3.12% (inactive) | 3.33% (inactive) |
| CN(C)/C=c1\sc2c(C#N)cc(C(=O)c3ccc(Br)cc3)n2c1=O | 70% (inactive) | 76.6% (inactive) | 8.66% (inactive) | 68 | 76.6 | -4.29% (inactive) | -1.59% (inactive) |
